# Activity calls are given as the source filed them. No cut-off for these calls is given here.
# Tests used:
# Mus musculus [1] = organism: Mus musculus; assay: Effect on cell cycle distribution in against mouse 92TAg cells assessed as cell accumulation at S-phase at 8 ug/ml incubated for 15 hrs by propidium iodide staining based cytofluorimetric analysis; format: functional
# Summary of the method: (§1)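 Mouse embryonic fibroblasts (wild-type 92TAg; pol-β-null 88TAg) grown in DMEM with 10% FBS at 37 °C and 5% CO2. Synchronized in 0.2% FBS medium for 72 h, then returned to 10% FBS medium with compound for 15 h. Cell-cycle phase percentages scored by cytofluorimetry of propidium iodide-labeled cells. Experiments run at least in triplicate, one-way ANOVA.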
# Mus musculus [2] = organism: Mus musculus; assay: Effect on cell cycle distribution in against polymerase-beta knock out mouse 88TAg cells assessed as cell accumulation at S-phase at 8 ug/ml incubated for 15 hrs by propidium iodide staining based cytofluorimetric analysis; format: functional; summary of the method: as §1
# [3] = Cytotoxicity against mouse 88TAg fibroblasts assessed as compound level causing reduction of cell viability incubated for 2 hrs by MTT assay
# Summary of the method: (§2)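 Mouse embryonic fibroblasts, 92TAg (wild type) or 88TAg (pol-β null), were seeded 5 × 10^3/well and serum-deprived at treatment. Compound (5-60 μM) was given 2 h, then a 2 h MMS pulse (500 μM for 92TAg, 250 μM for 88TAg). After washout, compound was re-added and viability read 24 h from start by MTT (0.9 mg/mL, 2 h, 37 °C; DMSO lysis; A570). Means ± SEM, 3-9 determinations.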
# [4] = test system: DNA polymerase beta (Mus musculus); assay: Inhibition of DNA polymerase-beta in mouse wild-type 92TAg cells assessed as increase in MMS toxicity at 1 to 60 uM incubated for 2 hrs prior to MMS challenge for 2 hrs followed by post wash compound addition measured after 24 hrs by MTT assay
# [5] = Cytotoxicity against Sprague-Dawley rat cortical neurons at 50 uM by MTT assay; conditions: cortical neurone
# [6] = target: DNA polymerase beta (Homo sapiens) (UniProt P06746); conditions: 50 uM
# [7] = Cytotoxicity against mouse 88TAg fibroblasts assessed as reduction of cell viability at 60 uM incubated for 2 hrs by MTT assay; summary of the method: as §2
compound,measurement,setting,value
C[C@@]1(CO)[C@H](O)CC[C@@]2(C)[C@H]1CC[C@H]1C[C@@H]3C[C@@]12CC[C@]3(O)CO,Activity,Mus musculus [1],Active
same,Activity,Mus musculus [2],Active
CC1(C)NCCC12C(=O)N(Cc1ccccc1)c1ccccc12 (stereo unspecified),Activity,[3],Non-toxic
same,inhibition,[4],inactive
CC1(C)CC[C@]2(C(=O)O)CC[C@]3(C)C(=CC[C@@H]4[C@@]5(C)CC[C@H](O)C(C)(C)[C@@H]5CC[C@]43C)[C@@H]2C1 [OLEANOLIC_ACID],Activity,[5],Toxic
same,inhibition,[6],Active
Cc1ccccc1Nc1nc2ccc([N+](=O)[O-])cc2nc1Nc1ccccc1C,Activity,[3],<= 90%
C[C@H](C(=O)O)c1cccc(C(=O)c2ccccc2)c1 [DEXKETOPROFEN],Activity,[3],Non-toxic
c1ccc2c(c1)c1ccccc1n2Cn1c2ccccc2c2ccccc21,Activity,[3],<= 90%
O=c1cc(-c2ccccc2O)oc2c1ccc1ccccc12,Activity,[3],10 µM
same,Activity,[7],<= 90%
